Test results as given in ChEMBL document CHEMBL3393025, “Discovery of dual leucine zipper kinase (DLK, MAP3K12) inhibitors with activity in neurodegeneration models” (J Med Chem, 2015).

Legend:
[1] = molecular target: T1, Mitogen-activated protein kinase kinase kinase 12 (Homo sapiens, UniProt Q12852); assay: Inhibition of DLK (unknown origin)
T1 sequence (Q12852 whole entry): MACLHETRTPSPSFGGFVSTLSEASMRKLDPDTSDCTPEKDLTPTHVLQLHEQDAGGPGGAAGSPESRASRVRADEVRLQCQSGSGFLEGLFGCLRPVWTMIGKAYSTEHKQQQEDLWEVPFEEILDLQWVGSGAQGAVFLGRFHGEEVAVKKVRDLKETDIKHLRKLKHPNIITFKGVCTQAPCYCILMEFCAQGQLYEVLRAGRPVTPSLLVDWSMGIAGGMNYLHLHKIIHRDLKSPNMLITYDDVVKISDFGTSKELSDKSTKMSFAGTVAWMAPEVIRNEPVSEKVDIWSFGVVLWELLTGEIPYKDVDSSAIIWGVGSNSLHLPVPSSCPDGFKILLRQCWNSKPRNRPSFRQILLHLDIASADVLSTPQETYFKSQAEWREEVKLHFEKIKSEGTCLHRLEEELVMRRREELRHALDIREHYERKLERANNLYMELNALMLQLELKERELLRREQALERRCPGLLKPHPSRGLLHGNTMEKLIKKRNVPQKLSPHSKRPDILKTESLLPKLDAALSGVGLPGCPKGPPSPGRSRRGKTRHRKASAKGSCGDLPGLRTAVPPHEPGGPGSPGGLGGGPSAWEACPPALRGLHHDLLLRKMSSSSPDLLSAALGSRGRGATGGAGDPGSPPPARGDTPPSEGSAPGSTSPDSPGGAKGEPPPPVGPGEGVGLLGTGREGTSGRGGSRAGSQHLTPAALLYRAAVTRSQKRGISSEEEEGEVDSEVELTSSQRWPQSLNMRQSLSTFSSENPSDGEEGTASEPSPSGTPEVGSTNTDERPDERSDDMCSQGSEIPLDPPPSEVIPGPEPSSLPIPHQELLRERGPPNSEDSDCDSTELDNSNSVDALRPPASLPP

[2] = molecular target: T1, Mitogen-activated protein kinase kinase kinase 12; assay: Inhibition of human DLK transfected in HEK293 cells assessed as JNK phosphorylation after 5.5 hrs by Hoechst-33342 staining-based assay; format: cell-based
[3] = Neuroprotective activity in E14.5 rat embryo DRG neurons; format: functional; settings: drg neuron
In short: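 DRG neurons freshly dissected from E14.5 rat embryos, plated at 1200−2000 cells/well on an astrocyte monolayer in DMEM/F12 with N3 supplement, 0.18% glucose and 25 ng/mL NGF. 200 μM uridine and 100 μM 5-fluorodeoxyuridine added next day. Cultured 4 days before axon degeneration assay. IC50 reported.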

Row | SMILES | Ki [1] [nM] | IC50 [2] [nM] | IC50 [3] [nM]
1 | FC(F)(F)c1ccnc(Nc2cc(C3CCCNC3)nc(N3CCCC3)n2)c1 (stereo not drawn) | 7 | 109 | –
2 | N#Cc1ccnc(Nc2cc(C3CCOCC3)cc(N3CCC(F)(F)C3)n2)c1 | 0.9 | 70 | –
3 | N#Cc1ccnc(Nc2cc(C3CCN(C4COC4)CC3)cc(OC3CCC3)n2)c1 | 0.2 | 64 | 46
4 | CC(=O)N1CCC(c2cc(Nc3cc(C(F)(F)F)ccn3)nc(N3CCOCC3)n2)CC1 | 431 | – | –
5 | N#Cc1ccnc(Nc2cc(C3CCN(C4COC4)CC3)cc(C3CC3)n2)c1 | 1 | 62 | 155
6 | Cc1cc(C2CCN(C3COC3)CC2)cc(Nc2cc(C#N)ccn2)n1 | – | 1600 | –
7 | COc1ccnc(Nc2cc(C3CCCN(C(=O)c4ccccc4)C3)nc(C)n2)c1 (racemic) | 57 | 1000 | –
8 | Cc1nc(Nc2cc(C3CC3)ccn2)cc(C2CCCN(C(=O)c3ccccc3)C2)n1 (racemic) | 18 | 486 | –
9 | N#Cc1ccnc(Nc2cc(C3(C#N)CCOCC3)cc(N3CCC(F)(F)C3)n2)c1 | 5 | 79 | –
10 | FC1(F)CCN(c2nc(Nc3cc(C(F)(F)F)ccn3)cc(C3CCCNC3)n2)C1 (stereo not drawn) | 7 | 408 | –
11 | CC(=O)N1CCC(c2cc(Nc3cc(C#N)ccn3)nc(N3CCC(F)(F)C3)c2)CC1 | 25 | – | 180
12 | Cc1nc(Nc2cc(C(F)(F)F)ccn2)cc(C2CCCN(C(=O)c3ccccc3)C2)n1 (racemic) | 24 | 229 | –
13 | CC(C)(O)c1cc(Nc2cc(C#N)ccn2)nc(N2CCC(F)(F)C2)c1 | 5 | 125 | 401
14 | CCc1cc(C2CCN(C3COC3)CC2)cc(Nc2cc(C#N)ccn2)n1 | – | 213 | 916
15 | Cc1nc(Nc2cc(C#N)ccn2)cc(C2CCCN(C(=O)c3ccccc3)C2)n1 (racemic) | 90 | 1000 | –
16 | Cc1nc(Nc2ccccn2)cc(C2CCCN(C(=O)c3ccccc3)C2)n1 (racemic) | 942 | – | –
17 | CC(C)(C#N)c1cc(Nc2cc(C#N)ccn2)nc(N2CCC(F)(F)C2)c1 | 14 | 193 | –
18 | N#Cc1ccnc(Nc2cc(C3CCN(C4COC4)CC3)cc(N3CCC3)n2)c1 | 8 | 141 | 448
19 | COC1CN(c2cc(C3CCN(C4COC4)CC3)cc(Nc3cc(C#N)ccn3)n2)C1 | 8 | 233 | 697
20 | Cc1nc(Nc2cc(C(F)(F)F)ccn2)cc(C2CCCNC2)n1 (racemic) | 725 | – | –
21 | N#Cc1ccnc(Nc2cc(C3CN(C4COC4)C3)cc(N3CCC(F)(F)C3)n2)c1 | 0.7 | 57 | 99
22 | CC(=O)N1CCC(c2cc(Nc3cc(C(F)(F)F)ccn3)nc(N3CCC(F)(F)C3)n2)CC1 | 33 | 300 | –
23 | Cc1ccnc(Nc2cc(C3CCCN(C(=O)c4ccccc4)C3)nc(C)n2)c1 (racemic) | 85 | 767 | –
24 | CC(=O)N1CCC(c2cc(Nc3cc(C(F)(F)F)ccn3)nc(N3CC(F)(F)C3)n2)CC1 | 166 | – | –
25 | CC(=O)N1CCC(c2cc(Nc3cc(C(F)(F)F)ccn3)nc(N3CCC(F)(F)C3)c2)CC1 | 1 | 69 | 171
26 | Cc1nc(Nc2ncc(C)s2)cc(C2CCCN(C(=O)c3ccccc3)C2)n1 (racemic) | 35 | 641 | –
27 | Cc1nc(Nc2cc(C(C)C)ccn2)cc(C2CCCN(C(=O)c3ccccc3)C2)n1 (racemic) | 4 | 1300 | –
28 | FC1(F)CCN(c2nc(Nc3cc(C(F)(F)F)ccn3)cc(C3CCOCC3)n2)C1 | 41 | 440 | –
